Two molecules from ChEMBL document CHEMBL1142556, “cis-parthenolid-9-one from Anvillea garcinii” (2000) can be followed below.

Assay [1] in a line: Cytotoxicity against human leukemia cells. The class given is functional, Leukemia cell. The conditions noted are these: for EC50: Homo sapiens, Leukemia cell, read-out: ED50 (the source's name). The method in brief: (§1)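 Tested in vitro by the National Cancer Institute screen. Values are averages over each cell-line subpanel. Potency is reported two ways: C50, the half-maximal effective dose in μmol/L, and ED50, the dose that inhibits net cell growth to 50% of control growth in μg/mL.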

Assay [2] is described as follows: Cytotoxicity against human lung cancer cells. The class given is functional, Cancer cell lines. The conditions noted are these: for EC50: Homo sapiens, Cancer cell lines, read-out: ED50 (the source's name). The method in brief:
as §1

The nature of assay [3]: Cytotoxicity against human colon cancer cells. The class given is functional, Cancer cell lines. The conditions noted are these: for EC50: Homo sapiens, Cancer cell lines, read-out: ED50 (the source's name). Summed up: as §1
The nature of assay [4]: Cytotoxicity against human central nervous system cancer cells. The class given is functional, Cancer cell lines. Conditions: for EC50: Homo sapiens, Cancer cell lines, read-out: ED50 (the source's name). The method in brief:
as §1

Assay [5] in a line: Cytotoxicity against human melanoma cells. The class given is functional, Melanoma cell. The conditions noted are these: for EC50: Homo sapiens, Melanoma cell, read-out: ED50 (the source's name). Summed up:
as §1

Assay [6] can be described thus: Cytotoxicity against human ovarian cancer cells. Conditions: for EC50: Homo sapiens, Cancer cell lines, read-out: ED50 (the source's name). The class given is functional, Cancer cell lines. The method in brief: as §1
Assay [7] in a line: Cytotoxicity against human renal cancer cells. The class given is functional, Cancer cell lines. The conditions noted are these: for EC50: Homo sapiens, Cancer cell lines, read-out: ED50 (the source's name). Summed up:
as §1

Assay [8] can be described thus: Cytotoxicity against human prostate cancer cells. The class given is functional, Cancer cell lines. The conditions noted are these: for EC50: Homo sapiens, Cancer cell lines, read-out: ED50 (the source's name). Summed up: as §1
Assay [9] can be described thus: Cytotoxicity against human breast cancer cells. Conditions: for EC50: Homo sapiens, Cancer cell lines, read-out: ED50 (the source's name). The class given is functional, Cancer cell lines. Summed up: as §1

Structures are written as SMILES. ≈ marks a conversion by molar mass, not a printed value.

With `C=C1C(=O)O[C@H]2[C@H]1CC(=O)/C(C)=C/CC[C@@]1(C)O[C@@H]21`, the C50 in [1] came to 0.08 µmol/L; in assay [2], 1.8 µmol/L; in assay [3], 0.32 µmol/L; in assay [4], 2.9 µmol/L; in assay [5], 0.57 µmol/L; in [6] it was 1.4 µmol/L. For the same molecule, the C50 was determined as 0.41 µmol/L in assay [7], 2.2 µmol/L in assay [8] and 0.6 µmol/L in assay [9]. For the same molecule, the EC50 in [1] turned out to be 0.02 µg/mL (≈ 0.0762 µM); in assay [2], 0.47 µg/mL (≈ 1.79 µM); in assay [3] it was 0.08 µg/mL (≈ 0.305 µM); in [4], 0.76 µg/mL (≈ 2.9 µM); in assay [5] it was 0.15 µg/mL (≈ 0.572 µM); in assay [6] it was 0.37 µg/mL (≈ 1.41 µM). In addition, the EC50 in assay [7] is 0.11 µg/mL (≈ 0.419 µM); in assay [8], 0.57 µg/mL (≈ 2.17 µM); in [9] it was 0.16 µg/mL (≈ 0.61 µM).

`C=C1C(=O)O[C@H]2[C@H]1CC(=O)/C(C)=C\CC[C@@]1(C)O[C@@H]21`: the C50 in [1] stood at 1.94 µmol/L; in assay [2], 13.4 µmol/L; in [3] it was 7.3 µmol/L; in assay [4], 17.1 µmol/L; in assay [5] it was 10.6 µmol/L; in [6], 11.9 µmol/L. In addition, the C50 came to 8.05 µmol/L in assay [7], 14.4 µmol/L in [8] and 9.81 µmol/L in assay [9]. Besides, the EC50 in [1] worked out at 0.51 µg/mL (≈ 1.94 µM); in assay [2], 3.51 µg/mL (≈ 13.4 µM); in [3] it was 1.91 µg/mL (≈ 7.28 µM); in assay [4], 4.47 µg/mL (≈ 17 µM); in [5], 2.77 µg/mL (≈ 10.6 µM); in assay [6], 3.13 µg/mL (≈ 11.9 µM). Also, the EC50 in [7] is 2.11 µg/mL (≈ 8.04 µM); in assay [8], 3.77 µg/mL (≈ 14.4 µM); in assay [9], 2.57 µg/mL (≈ 9.8 µM).
